Assay results published in ChEMBL document CHEMBL4680238, “Novel octapeptide-DTX prodrugs targeting MMP-7 as effective agents for the treatment of colorectal cancer with lower systemic toxicity” (Eur J Med Chem, 2020).
Residues, ends and D or L forms follow the SMILES beside them. *: point of attachment. X2 = CC(=O)O[C@@]12CO[C@@H]1C[C@H](O)[C@@]1(C)C(=O)[C@H](O)C3=C(C)[C@@H](OC(=O)[C@H](OC(=O)OCc4ccc(N*)cc4)[C@@H](NC(=O)OC(C)(C)C(F)(F)F)c4ccccc4)C[C@@](O)([C@@H](OC(=O)c4cccc(F)c4)[C@H]21)C3(C)C

Tests used:
HCT-116 [1] = assay: Cytotoxicity against human HCT-116 cells assessed as reduction in cell viability after 48 hrs by MTT assay; assay type: functional, cell-based; settings: HCT-116, 48 h
In short: (§1)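 Cells seeded at 5000/well and precultured 1 day. HCT116 grown in McCoy's 5A + 10% FBS; SW620 and HEK293 in DMEM + 10% FBS; CCD18Co in DMEM + 15% FBS. Compounds from 0.1 M DMSO stocks were tested at 10^-10 to 10^-4 mol/L in sixplicate: HCT116 and HEK293 for 48 h, SW620 and CCD18Co for 72 h, at 37 °C, 5% CO2. MTT (5 mg/mL) added for 4 h, then A570 read; IC50 estimated.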

[2] = Half life of compound in PBS buffer at pH 7.4 at 50 ug/ml up to 72 hrs by RP-HPLC analysis; assay type: physicochemical; settings: dose 50 µg/ml
[3] = Toxicity in BALB/c nude mouse xenografted with human HCT-116 cells assessed as necrosis in liver at 11.17 mg/kg, ip administered once for every 7 days for 14 days by H and E staining based assay; assay type: organism-based; settings: in vivo, 336 h, time 14 day
In short: (§2)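 At the end of the 14-day ip xenograft study (HCT116, BALB/c nude), heart and liver were collected from vehicle and molar-equivalent dose groups. Tissues fixed in 10% formalin in PBS and stained with H&E. Liver examined at 400×, heart at 100×.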

[4] = Toxicity in BALB/c nude mouse xenografted with human HCT-116 cells assessed as inflammatory cell invasion in heart at 11.17 mg/kg, ip administered once for every 7 days for 14 days by H and E staining based assay; assay type: organism-based; settings: in vivo, 336 h, time 14 day; in short: as §2
[5] = Toxicity in BALB/c nude mouse xenografted with human HCT-116 cells assessed as reduction in body weight at 5.5 mg/kg, ip administered once for every 7 days for 14 days relative to control; assay type: organism-based; set-up: scale not given: the % may be the effect or the level left; settings: in vivo, 336 h, time 14 day
In short: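 HCT116 cells (2 × 10^6 in 0.2 mL PBS) inoculated subcutaneously into male BALB/c nude mice; at mean tumor volume 100-200 mm3, randomized, six mice per group. Dosed intraperitoneally once every 7 days in DMSO (0.5%)/castor oil (5%)/ethanol (5%)/saline (89.5%), 0.1 mL per 10 g; vehicle controls received solvent. Body weight monitored every other day or three days; mice weighed on day 14.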

HCT-116 [6] = assay: Antitumour activity against human HCT-116 cells xenografted in BALB/c nude mouse assessed as tumour growth inhibition at 5.55 mg/kg, ip administered once for every 7 days for 14 days relative to control; assay type: functional; settings: HCT-116, ip, 336 h, time 14 day, read-out: TGI
In short: (§3)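 Male BALB/c nude mice received s.c. HCT116 cells (2 × 10^6 in 0.2 mL PBS). Once tumours reached 100-200 mm3, mice were randomized into groups of six. Dosing was ip, 0.1 mL/10 g, once every 7 days, in DMSO 0.5%/castor oil 5%/ethanol 5%/saline 89.5%; vehicle controls got solvent. Caliper volume V = L×W²×0.52 read every 2-3 days. Tumours excised and weighed on day 14.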

[7] = Toxicity in BALB/c nude mouse xenografted with human HCT-116 cells assessed as concentrated nucleus in liver at 11.17 mg/kg, ip administered once for every 7 days for 14 days by H and E staining based assay; assay type: organism-based; settings: in vivo, 336 h, time 14 day; in short: as §2
[8] = Toxicity in BALB/c nude mouse xenografted with human HCT-116 cells assessed as reduction in body weight at 11.1 mg/kg, ip administered once for every 7 days for 14 days relative to control; assay type: organism-based; set-up: scale not given: the % may be the effect or the level left; settings: in vivo, 336 h, time 14 day
In short: (§4)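 HCT116 s.c. xenografts in male BALB/c nude mice, n = 6 per group. Dosing was ip once every 7 days for 2 weeks in DMSO/castor oil/ethanol/saline; vehicle controls got solvent. Body weight recorded every other day or every three days. Weight loss taken at day 14. Mean ± SD.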

[9] = Toxicity in BALB/c nude mouse xenografted with human HCT-116 cells assessed as reduction in body weight at 22.2 mg/kg, ip administered once for every 7 days for 14 days relative to control; assay type: organism-based; set-up: scale not given: the % may be the effect or the level left; settings: in vivo, 336 h, time 14 day; in short: as §4
CCD-18Co = assay: Cytotoxicity against human CCD-18Co cells assessed as reduction in cell viability after 72 hrs by MTT assay; assay type: cell-based; in short: as §1
SW-620 = assay: Cytotoxicity against human SW-620 cells assessed as reduction in cell viability after 72 hrs by MTT assay; assay type: functional, cell-based; settings: SW-620, 72 h; in short: as §1
HCT-116 [10] = assay: Antitumour activity against human HCT-116 cells xenografted in BALB/c nude mouse assessed as tumour growth inhibition at 22.2 mg/kg, ip administered once for every 7 days for 14 days relative to control; assay type: functional; settings: HCT-116, ip, 336 h, time 14 day, read-out: TGI; in short: as §3
HEK293 = assay: Cytotoxicity against HEK293 cells assessed as reduction in cell viability after 48 hrs by MTT assay; assay type: cell-based; settings: Homo sapiens, HEK293, 48 h; in short: as §1
HCT-116 [11] = assay: Antitumour activity against human HCT-116 cells xenografted in BALB/c nude mouse assessed as tumour growth inhibition at 11.1 mg/kg, ip administered once for every 7 days for 14 days relative to control; assay type: functional; settings: HCT-116, ip, 336 h, time 14 day, read-out: TGI; in short: as §3
HCT-116 [12] = assay: Antitumour activity against human HCT-116 cells xenografted in ip dosed BALB/c nude mouse assessed as tumour growth inhibition administered once for every 7 days for 14 days; assay type: functional, organism-based; settings: time 14.0 day; in short: as §3
[13] = Half life in Sprague-Dawley rat plasma t 50 ug/ml up to 72 hrs by RP-HPLC analysis; assay type: ADME, cell-free; settings: dose 50 µg/ml
[14] = Toxicity in BALB/c nude mouse xenografted with human HCT-116 cells assessed as disordered myocardial fiber in heart at 11.17 mg/kg, ip administered once for every 7 days for 14 days by H and E staining based assay; assay type: organism-based; settings: in vivo, 336 h, time 14 day; in short: as §2

half-life at 50 ug/ml [2]: > 72 h
half-life at 50 ug/ml [13]: 43.8 h
Compound: CC[C@H](C)[C@H](NC(=O)CNC(=O)[C@H](CCC(N)=O)NC(=O)[C@@H]1CCCN1C(=O)CNC(C)=O)C(=O)N[C@@H](C)C(=O)N[C@@H](CCSC)C(=O)N[C@@H](CCC(N)=O)C(=O)N[C@@H](CC(C)C)C(=O)Nc1ccc(COC(=O)O[C@@H](C(=O)O[C@H]2C[C@@]3(O)[C@@H](OC(=O)c4cccc(F)c4)[C@@H]4[C@]5(OC(C)=O)CO[C@@H]5C[C@H](O)[C@@]4(C)C(=O)[C@H](O)C(=C2C)C3(C)C)[C@@H](NC(=O)OC(C)(C)C(F)(F)F)c2ccccc2)cc1 (Ac-GPQGIAMQL-X2)
IC50 (HCT-116 [1]): 0.0028 µM
Activity [3]: Non-Toxic
Activity [4]: Non-Toxic
Activity [5]: 4.6%
inhibition in vivo at 5.55 mg/kg (HCT-116 [6]): 30.5%
Activity [7]: Non-Toxic
Activity [8]: 8.5%
Activity [9]: 8.7%
IC50 (CCD-18Co): > 200 µM
IC50 (SW-620): 6.59 µM
inhibition in vivo at 22.2 mg/kg (HCT-116 [10]): 46.3%
IC50 (HEK293): 86.8 µM
inhibition in vivo at 11.1 mg/kg (HCT-116 [11]): 35.2%
TGI (HCT-116 [12]): Dose-dependent effect
Activity [14]: Non-Toxic
